Source: PMC3102230 (Chemistry & biology, 2011)
Where two headings read alike, the source gives them in different places.

Tests used:
E. coli EF-G = test: Malachite green ribosome-dependent GTPase; type: biochemical; conditions: for effect on rdGTPase activity of EF-G, ribosomes lacking L7/L12: E. coli 70SΔL7/L12 ribosomes, 12 hours at 20 °C (Figure 2G)
S. faecalis TetM = test: Malachite green rdGTPase assay, TetM; type: biochemical; conditions: for effect on rdGTPase activity of TetM: E. coli 70S ribosomes, 1 μM ThS or 5 μM MiC (Figure 2B)
E. coli EF4 = test: Malachite green rdGTPase assay, EF4; type: biochemical; conditions: for effect on rdGTPase activity of EF4: E. coli 70S ribosomes, 1 μM ThS or 5 μM MiC (Figure 2C); for effect on rdGTPase activity of EF4, ribosomes lacking L7/L12: E. coli 70SΔL7/L12 ribosomes, 12 hours at 20 °C (Figure 2H)
E. coli BipA = test: Malachite green rdGTPase assay, BipA; type: biochemical; conditions: for effect on rdGTPase activity of BipA: E. coli 70S ribosomes, 1 μM ThS or 5 μM MiC (Figure 2D); for effect on rdGTPase activity of BipA, ribosomes lacking L7/L12: E. coli 70SΔL7/L12 ribosomes, 12 hours at 20 °C (Figure 2I)
E. coli EF-GΔG′ = test: Malachite green rdGTPase assay, EF-GΔG′; type: biochemical
Tet(O) = test: rdGTPase assay, Tet; type: biochemical; conditions: data not shown
PRE complex = test: EF-G catalysed translocation assay; type: biochemical; conditions: 10 μM Evn, E. coli fMetPhe-tRNAPhe(Prf16/20)
Method in brief: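 Initiation complex: ribosomes (2 μM), MFK mRNA (8 μM), IF1/IF2/IF3 (3 μM each), 1 mM GTP, [35S]fMet-tRNAfMet (3 μM), 25 min, buffer A pH 7.5, 37 °C. Combined with EF-Tu ternary complex for 45 sec. PRE complex sucrose-cushion purified (20 mM Mg2+). 0.1 μM PRE ± test compound stopped-flow mixed with 5 μM EF-G, 1 mM GTP. Proflavin excitation 460 nm, 495 nm long-pass. Double-exponential fits.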

[1] = system: IF2-dependent 70SIC formation; test: IF2-dependent 70SIC formation light scattering assay; type: biochemical, E. coli
Method in brief: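 Stopped-flow light scattering at 436 nm excitation with a 455 nm cut-off filter. It was premixed with test compound (0–5 μM), then rapidly mixed with 0.3 μM 50S subunits. All concentrations are final after mixing.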

POST complex = test: EF4-mediated back-translocation assay; type: biochemical, E. coli; conditions: 5 μM Evn
Method in brief: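 POST complex formed from initiation and ternary complexes plus EF-G (0.2:1 to ribosomes) and 1 mM GTP, 37 °C, 10 min, then sucrose-cushion purified. 0.1 μM POST premixed with 0.15 μM tRNAfMet was stopped-flow mixed with 3 μM EF4, 0.5 mM GDPNP and test compound at 0–5 μM (final). Proflavin excitation 460 nm, 495 nm long-pass. Traces fit to a three-step back-translocation kinetic model.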

[2] = system: E. coli lysate-based system; test: In vitro coupled transcription-translation assay; type: biochemical; conditions: read-out: IC50, in vitro transcription-translation (synthesis of GFP); E. coli in vitro coupled transcription-translation system (Figure S3)
Method in brief: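 Coupled transcription-translation in an E. coli lysate-based system, run with or without test compound. GFP fluorescence was scanned with a blue laser module, and the images were quantified.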

[3] = E. coli 70S ribosomes, 1 μM ThS or 5 μM MiC (Figure 2A)
[4] = E. coli 70S ribosomes, 1 μM ThS or 5 μM MiC (Figure 2F)

Row | SMILES | IC50 [2] [µM] | effect on rdGTPase activity of EF-G (E. coli EF-G; [3]) | effect on rdGTPase activity of EF-G, ribosomes lacking L7/L12 (E. coli EF-G) | effect on rdGTPase activity of TetM (S. faecalis TetM) | effect on rdGTPase activity of EF4 (E. coli EF4) | effect on rdGTPase activity of EF4, ribosomes lacking L7/L12 (E. coli EF4) | effect on rdGTPase activity of BipA (E. coli BipA) | effect on rdGTPase activity of BipA, ribosomes lacking L7/L12 (E. coli BipA) | effect on rdGTPase activity of EF-GΔG′ (E. coli EF-GΔG′; [4]) | also measured
1 | COC[C@H]1O[C@@H](O[C@@H]2OC[C@@H]3O[C@@]4(OC[C@@H](OC(=O)c5c(C)cc(O)cc5O)[C@@H]5OCO[C@H]54)O[C@H]3[C@H]2O)[C@@H](OC)[C@@H](O)[C@@H]1O[C@@H]1O[C@H](C)[C@H](OC)[C@H](O[C@@H]2O[C@H](C)[C@H]3O[C@]4(C[C@@H](O)[C@H](O[C@H]5C[C@@H](O[C@H]6C[C@](C)([N+](=O)[O-])[C@@H](OC)[C@H](C)O6)[C@H](OC(=O)c6c(C)c(Cl)c(O)c(Cl)c6OC)[C@@H](C)O5)[C@@H](C)O4)O[C@]3(C)[C@@H]2O)[C@H]1O [Evn, evernimicin] | ~2 | – | – | – | – | – | – | – | – | effect on rdGTPase activity of EF-G (E. coli EF-G; increasing concentrations of Evn (Figure 5B)): little or no effect; effect on rdGTPase activity of Tet(M) (S. faecalis TetM; increasing concentrations of Evn (Figure 5D)): little or no effect; IC50 (E. coli EF4; read-out: IC50, inhibition of EF4 rdGTPase, E. coli 70S ribosomes (Figure 5F)): ~3 µM; IC50 (E. coli BipA; read-out: IC50, inhibition of BipA rdGTPase, E. coli 70S ribosomes (Figure 5E)): ~20 µM; effect on rdGTPase activity of EF-GΔG′ (E. coli EF-GΔG′; increasing concentrations of Evn (Figure 5C)): little or no effect; effect on rdGTPase of Tet(O) (Tet(O)): does not inhibit; apparent rate constant of translocation, Step 2 (PRE complex; control 1.3 ± 0.1 s^−1): 3.5 ± 0.2 s⁻¹; apparent rate constant of translocation, Step 1 (PRE complex; control 20.7 ± 0.6 s^−1): 28.1 ± 0.7 s⁻¹; effect on IF2-dependent light scattering (70SIC formation) ([1]; 5 μM Evn): almost all IF2-dependent light scattering was abolished; Ki ([1]; read-out: apparent Ki for inhibition of IF2-dependent 70SIC formation, reciprocal of IF2-dependent light scattering increase at 1 sec vs. Evn concentration): 1.8 ± 0.2 µM; effect on EF4-catalyzed component of back-translocation (POST complex): completely abolished; effect on rdGTPase activity of IF2 (E. coli IF2; increasing concentrations of Evn (Figure 5A)): strongly inhibits; IC50 (E. coli IF2; read-out: IC50, inhibition of IF2 rdGTPase, E. coli 70S ribosomes (Figure 5A)): ~7 µM
2 | C/C=C(\NC(=O)c1csc(-c2csc(-c3ccc4c(n3)-c3csc(n3)[C@H]([C@@H](C)O)NC(=O)c3csc(n3)[C@H](C(C)C)NC(=O)c3csc(n3)/C(=C/C)NC(=O)[C@H]([C@@H](C)O)NC(=O)c3csc-4n3)n2)n1)C(=O)NC[C@@H](C)O [MiC, micrococcin] | ~3 | enhanced | inhibited | inhibited | inhibited | inhibited | inhibited | inhibited | inhibit, rather than stimulate | –
3 | C=C(NC(=O)C(=C)NC(=O)c1csc(C2=N[C@@H]3c4csc(n4)[C@H]4NC(=O)c5csc(n5)[C@H]([C@](C)(O)[C@@H](C)O)NC(=O)[C@H]5CSC(=N5)/C(=C/C)NC(=O)[C@H]([C@@H](C)O)NC(=O)c5csc(n5)[C@]3(CC2)NC(=O)[C@H](C)NC(=O)C(=C)NC(=O)[C@H](C)NC(=O)[C@H]([C@@H](C)CC)N[C@@H]2C=Cc3c([C@H](C)O)cc(nc3[C@H]2O)C(=O)O[C@@H]4C)n1)C(N)=O [ThS, thiostrepton] | ~3 | inhibited | inhibited | inhibited | inhibited | inhibited | inhibited | inhibited | inhibited | effect on rdGTPase activity of IF2 (E. coli IF2; E. coli 70S ribosomes, 1 μM ThS or 5 μM MiC (Figure 2E)): inhibited
